{"data": "Assay results pooled from the literature", "target": "Rhodopsin kinase GRK7 (GRK7, Homo sapiens, UniProt Q8WTQ7)", "Sequence (Q8WTQ7 1-553, as in one of the studies)": "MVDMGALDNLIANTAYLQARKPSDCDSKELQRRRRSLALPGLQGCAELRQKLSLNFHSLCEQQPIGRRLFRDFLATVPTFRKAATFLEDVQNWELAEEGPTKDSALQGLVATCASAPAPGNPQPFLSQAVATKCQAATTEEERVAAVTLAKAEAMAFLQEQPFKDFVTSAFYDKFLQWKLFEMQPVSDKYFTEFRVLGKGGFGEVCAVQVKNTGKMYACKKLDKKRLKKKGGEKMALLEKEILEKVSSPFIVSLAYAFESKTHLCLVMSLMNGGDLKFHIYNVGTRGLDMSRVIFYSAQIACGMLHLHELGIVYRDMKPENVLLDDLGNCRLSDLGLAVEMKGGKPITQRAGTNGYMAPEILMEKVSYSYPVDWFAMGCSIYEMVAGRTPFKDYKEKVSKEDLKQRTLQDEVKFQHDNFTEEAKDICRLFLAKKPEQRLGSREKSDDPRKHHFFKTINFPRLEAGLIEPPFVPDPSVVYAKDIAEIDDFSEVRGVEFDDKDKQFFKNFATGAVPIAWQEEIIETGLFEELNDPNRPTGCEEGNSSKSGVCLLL", "note": "Protocols differ between the studies behind these lines."}
{"Structure (SMILES)": "C=CC(=O)N1CCC(C(=O)NCC(=O)N2CCN(c3nc(-c4cnc(N)nc4C(F)F)nc(N4CCOCC4)n3)CC2)CC1", "test": "binding, competition with immobilised ligand", "conditions": "1 µM", "remaining binding [%]": 87}
{"Structure (SMILES)": "COc1cc(-c2cn(C3CCc4c(F)cccc4N(CC(F)(F)F)C3=O)nn2)ccc1-n1cnc(C)c1 (stereo not shown)", "test": "cell-free assay, competition with immobilised ligand", "conditions": "1 µM", "remaining binding [%]": 100}
{"Structure (SMILES)": "O=C(NCCCN1CCOCC1)c1ccc(Nc2ncc(Cl)c(-c3ccc(Cl)s3)n2)cc1", "test": "binding, competition with immobilised ligand", "conditions": "1 µM", "remaining binding [%]": 90}
{"Structure (SMILES)": "CCC(=O)N[C@@H]1CC[C@H](C(=O)N(C)c2ccc(-c3nc4ccccc4o3)cc2)C1", "test": "cell-free assay, competition with immobilised ligand", "conditions": "1 µM", "remaining binding [%]": 93}
{"Structure (SMILES)": "CN(c1nccc(-c2cnn3ncccc23)n1)C1CC1", "test": "binding", "conditions": "1 µM", "remaining binding [%]": 100}
{"Structure (SMILES)": "O=C(Nc1c[nH]nc1C(=O)NC1CCNCC1)c1cc(F)cc(F)c1", "test": "binding, competition with immobilised ligand", "conditions": "1 µM", "remaining binding [%]": 84}
{"Structure (SMILES)": "C[C@H](c1ccc(F)cc1)N(Cc1cccc(C(=O)O)c1)C(=O)c1cnc2ccccc2c1", "test": "cell-free assay, competition with immobilised ligand", "conditions": "1 µM", "remaining binding [%]": 100}
{"Structure (SMILES)": "CN(C)c1nccc(-c2cnn3ncccc23)n1", "test": "binding", "conditions": "1 µM", "remaining binding [%]": 100}
{"Structure (SMILES)": "CNC(=O)[C@@H]1CC[C@@H](n2c(-c3ccc4cnccc4c3)nc3ccc(C(=O)NCc4cccc(C(N)=O)c4)cc32)C1", "test": "binding, competition with immobilised ligand", "conditions": "1 µM", "remaining binding [%]": 100}
{"Structure (SMILES)": "Cc1cnc(Nc2ccc(C(=O)N3CCC(N4CCCC4)CC3)cc2)nc1-c1cc2ccccc2s1", "test": "binding, competition with immobilised ligand", "conditions": "1 µM", "remaining binding [%]": 29}
{"Structure (SMILES)": "CN(C)CC#Cc1ccc(OCCCc2sc(N3CCc4cccc(C(=O)Nc5nc6ccccc6s5)c4C3)nc2C(=O)O)c(F)c1", "test": "cell-free assay, competition with immobilised ligand", "conditions": "1 µM", "remaining binding [%]": 97}
{"Structure (SMILES)": "COc1ccnn2ncc(-c3ccnc(N(C)C)n3)c12", "test": "binding", "conditions": "1 µM", "remaining binding [%]": 94}
{"Structure (SMILES)": "COc1cnc(Nc2cccc(S(N)(=O)=O)c2)nc1N1CCN(c2ccccc2)C(=O)C1", "test": "binding, competition with immobilised ligand", "conditions": "1 µM", "remaining binding [%]": 61}
{"Structure (SMILES)": "N[C@H]1CCN(c2nccc(-c3cnn4ncccc34)n2)C1", "test": "binding", "conditions": "1 µM", "remaining binding [%]": 100}
{"Structure (SMILES)": "O=C(Nc1ccc(Oc2ccc(F)cc2)cc1)N1CCc2ncccc2[C@H]1c1ccc(F)cc1", "test": "cell-free assay, competition with immobilised ligand", "conditions": "1 µM", "remaining binding [%]": 100}
{"Structure (SMILES)": "Nc1ncc2c(n1)-c1c([nH]c3ccc(C#CC4CC4)cc13)CCCC2", "test": "binding, competition with immobilised ligand", "conditions": "1 µM", "remaining binding [%]": 93}
{"Structure (SMILES)": "O=C(c1ccc(Nc2ncc(Cl)c(-c3cc4ccccc4s3)n2)cc1)N1CCC(N2CCCC2)CC1", "test": "binding, competition with immobilised ligand", "conditions": "1 µM", "remaining binding [%]": 56}
{"Structure (SMILES)": "CN(CCCC(F)(F)F)c1nccc(-c2cnn3ncccc23)n1", "test": "binding", "conditions": "1 µM", "remaining binding [%]": 93}
{"Structure (SMILES)": "COc1cc(-c2cn(C3CCc4ccccc4N(CC(F)(F)F)C3=O)nn2)ccc1-n1ccc(C)n1 (stereo not shown)", "test": "cell-free assay, competition with immobilised ligand", "conditions": "1 µM", "remaining binding [%]": 87}
{"Structure (SMILES)": "COc1ncc2cc3ccccc3nc2c1C#N", "test": "cell-free assay, competition with immobilised ligand", "conditions": "5 µM", "remaining binding [%]": 100}
{"Structure (SMILES)": "CN(C)c1ncc(F)c(-c2cnn3ncccc23)n1", "test": "binding", "conditions": "1 µM", "remaining binding [%]": 100}
{"Structure (SMILES)": "FC(F)(F)Oc1cccc(-c2cnc3ccc(-c4ccncc4)nn23)c1", "test": "cell-free assay, competition with immobilised ligand", "conditions": "5 µM", "remaining binding [%]": 24}
